# Experimental data: ChEMBL document CHEMBL1145969, “New semisynthetic quassinoids with in vivo antimalarial activity” (J Med Chem, 2003)
# Tests used:
# Plasmodium falciparum = experiment: In vitro antimalarial activity against Plasmodium falciparum; format: functional, organism-based
# Summary of the method: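 Chloroquine-sensitive P. falciparum, FCR-3 strain, grown in vitro; potency is reported as EC50.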
# Mus musculus [1] = experiment: Antimalarial potency was evaluated by the increase of life span of mice (Mus musculus) at 3 mg/kg; format: functional
# Summary of the method: (§1)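 Mice infected with P. berghei were treated daily in a 4-day suppressive test, with the dose as given in each line. Increase of life span = (T/C − 1) × 100%, where T and C are the mean survival days of the treated and control groups.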
# FM3A = experiment: Cytotoxicity of compound was tested against mouse mammary tumor FM3A cells; format: functional, cell-based
# Mus musculus [2] = experiment: In Vivo antimalarial activity of compound was tested in Plasmodium berghei infected mice (Mus musculus); format: functional
# Summary of the method: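 Four-day suppressive test in P. berghei-infected mice, dosed daily at up to 3.0 mg/kg per day. Parasitemia is the number of infected erythrocytes over total erythrocytes. Survival is scored as increase of life span: ILS = (T/C − 1) × 100%, using mean survival days of the treated (T) and control (C) groups.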
# [3] = Selectivity index defined as mean of EC50 value for FM3A cells/mean of EC50 value for Plasmodium falciparum was determined; format: functional
# Summary of the method: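 Index is the mean EC50 in FM3A mouse mammary tumor cells (the host-cell model) divided by the mean EC50 against chloroquine-sensitive P. falciparum FCR-3.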
# Mus musculus [4] = experiment: Antimalarial potency was evaluated by the increase of life span of mice (Mus musculus) at 1 mg/kg; format: functional; summary of the method: as §1
EC50 (Plasmodium falciparum) [µM],Compound,ILS at 3 mg/kg (Mus musculus [1]) [%],EC50 (FM3A) [µM],ED50 (Mus musculus [2]) [mg/kg],ED90 (Mus musculus [2]) [mg/kg],Selectivity index [3],ILS at 1 mg/kg (Mus musculus [4]) [%]
–,COC(=O)[C@@]12OC[C@]34[C@H]([C@@H](O)[C@@H]1O)[C@@]1(C)CC(=O)C(O)=C(C)[C@@H]1C[C@H]3OC(=O)[C@H](O)[C@@H]24 [BRUCEOLIDE],–,–,1.1,–,–,–
–,CCN(CC)CCCC(C)Nc1ccnc2cc(Cl)ccc12 (stereo not drawn) [CHLOROQUINE],15,32,2,3.3,1780,–
0.053,COC(=O)O[C@H]1C(=O)O[C@@H]2C[C@H]3C(C)=C(O)C(=O)C[C@]3(C)[C@H]3[C@@H](O)[C@H](O)[C@@]4(C(=O)OC)OC[C@]32[C@@H]14,–,8.7,–,–,164,–
0.1,CCCOC(=O)OC1=C(C)[C@@H]2C[C@H]3OC(=O)[C@H](OC(=O)OCCC)[C@H]4[C@]5(C(=O)OC)OC[C@]34[C@H]([C@@H](O)[C@@H]5O)[C@@]2(C)CC1=O,–,6.6,–,–,66,–
0.88,COC(=O)[C@@]12OC[C@]34[C@H]([C@@H](O)[C@@H]1O)[C@@]1(C)CC(=O)C(OC(C)=O)=C(C)[C@@H]1C[C@H]3OC(=O)[C@H](O)[C@@H]24,–,> 32,–,–,>36,–
0.014,CCCCOC(=O)OC1=C(C)[C@@H]2C[C@H]3OC(=O)[C@H](OC(=O)OCCCC)[C@H]4[C@]5(C(=O)OC)OC[C@]34[C@H]([C@@H](O)[C@@H]5O)[C@@]2(C)CC1=O,–,0.7,–,–,50,–
–,COC(=O)[C@@]12OC[C@]34[C@H]([C@@H](O)[C@@H]1O)[C@@]1(C)CC(=O)C(O)=C(C)[C@@H]1C[C@H]3OC(=O)[C@H](OC(C)=O)[C@@H]24 [BRUCEINE B],–,8,–,–,333,–
–,COC(=O)[C@@]12OC[C@]34[C@H]([C@@H](O)[C@@H]1O)[C@@]1(C)CC(=O)C(OC(C)=O)=C(C)[C@@H]1C[C@H]3OC(=O)[C@H](OC(C)=O)[C@@H]24,–,16,0.46,0.98,410,49

Compound,EC50 (Plasmodium falciparum) [µM],ILS at 3 mg/kg (Mus musculus [1]) [%],EC50 (FM3A) [µM],ED50 (Mus musculus [2]) [mg/kg],ED90 (Mus musculus [2]) [mg/kg],Selectivity index [3],ILS at 1 mg/kg (Mus musculus [4]) [%]
CCOC(=O)OC1=C(C)[C@@H]2C[C@H]3OC(=O)[C@H](OC(=O)OCC)[C@H]4[C@]5(C(=O)OC)OC[C@]34[C@H]([C@@H](O)[C@@H]5O)[C@@]2(C)CC1=O,0.064,182,36,0.49,1.9,563,–
COC(=O)[C@@]12OC[C@]34[C@H]([C@@H](O)[C@@H]1O)[C@@]1(C)CC(=O)C(OC(=O)OC(C)C)=C(C)[C@@H]1C[C@H]3OC(=O)[C@H](OC(=O)OC(C)C)[C@@H]24,0.08,86,11,1.4,> 3,138,–
COC(=O)OC1=C(C)[C@@H]2C[C@H]3OC(=O)[C@H](OC(=O)OC)[C@H]4[C@]5(C(=O)OC)OC[C@]34[C@H]([C@@H](O)[C@@H]5O)[C@@]2(C)CC1=O,0.09,196,> 63,1.3,3,>700,–
